Test results reported in ChEMBL document CHEMBL1137201, “A virtual screening approach to finding novel and potent antagonists at the melanin-concentrating hormone 1 receptor” (J Med Chem, 2004).

The compounds below were run against T1, Melanin-concentrating hormone receptor 1 (Homo sapiens, UniProt Q99705) (assay: (§1) Binding affinity for Melanin-concentrating hormone 1 receptor expressed in CHO cells).
Type: cell-based
Summary of the method: (§2)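 Scintillation proximity binding: CHO membranes (5 μg) overexpressing MCH-1R with wheat germ agglutinin SPA beads and 0.4 nM 125I-[Phe13,Tyr19]-MCH, 1 h at room temperature. Nonspecific binding was taken with 1 μM MCH. Bound label was scintillation-counted. IC50 came from six-point semilog concentration–response curves.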

T1 sequence (Q99705 whole entry): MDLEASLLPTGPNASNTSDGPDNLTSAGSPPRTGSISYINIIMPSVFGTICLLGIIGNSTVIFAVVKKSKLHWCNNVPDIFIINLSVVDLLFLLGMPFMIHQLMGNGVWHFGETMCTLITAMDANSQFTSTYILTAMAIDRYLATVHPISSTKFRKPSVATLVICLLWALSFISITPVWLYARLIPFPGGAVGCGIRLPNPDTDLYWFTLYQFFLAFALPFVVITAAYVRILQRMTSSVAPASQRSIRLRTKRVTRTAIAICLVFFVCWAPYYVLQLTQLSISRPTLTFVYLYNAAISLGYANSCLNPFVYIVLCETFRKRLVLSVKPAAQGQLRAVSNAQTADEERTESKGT

SMILES | Kb [nM]
O=C(CCCN1CCC(O)(c2ccc(Cl)cc2)CC1)c1ccc(Cl)cc1 | 9
CCCCN(CCCC)c1ccc(CNC[C@H]2CC[C@H](N(C)C(=O)c3cccc4ccccc34)CC2)cc1 | 284

What follows are compounds tested against T1, Melanin-concentrating hormone receptor 1 (assay: Inhibition of Melanin-concentrating hormone 1 receptor expressed in CHO cells).
Type: cell-based

SMILES | IC50 [nM]
O=C(CNC(=O)OCc1ccccc1)NCC(CCCN1CCC(c2ccccc2)CC1)(c1ccccc1)c1ccccc1 | 5
CCN1CCN(c2cc(C)c3cc(NC(=O)CCc4ccc(OC)cc4)ccc3n2)CC1 | 730
CCN1CCN(c2cc(C)c3cc(NC(=O)C(C)Oc4ccc(Cl)cc4Cl)ccc3n2)CC1 (stereo not given) | 230
Cc1cc(N2CCN(C)CC2)nc2ccc(NC(=O)C(C)Oc3ccc(Cl)cc3Cl)cc12 (stereo not given) | 790
CCN1CCN(c2cc(C)c3cc(NC(=O)COc4cccc(C)c4)ccc3n2)CC1 | 6600
CCN1CCN(c2cc(C)c3cc(NC(=O)CSc4ccncc4)ccc3n2)CC1 | 8200
O=C1c2cc(OCCC3CCN(Cc4ccc(C5=NCCN5)cc4)CC3)ccc2CCCN1Cc1ccccc1 | 300
COc1ccc(CCC(=O)Nc2ccc3nc(N4CCN(C)CC4)cc(C)c3c2)cc1 | 250
CN(C)CC1CCc2cc(NC(=O)c3ccc(-c4ccc(F)cc4)cc3)ccc2C1 (stereo not given) | 5.5

What follows are compounds tested against T1, Melanin-concentrating hormone receptor 1 (assay: as §1).
Type: cell-based
Summary of the method: as §2

SMILES | Ki [nM]
CC(=O)N[C@@H]1CCN(CCCCN(C(=O)Nc2ccc(F)c(Cl)c2)c2ccc(-c3cccc(C#N)c3)cc2)C1 | < 100
COc1cc(N2CCN(C[C@H]3C[C@@H]3c3ccccc3)CC2)ccc1Br | < 1000
CC[C@H](NC(=O)c1ccc(CC2CCN(Cc3ccc4c(c3)OCO4)CC2)cc1)c1ccc(C(=O)OC)cc1 | ≤ 1500

Each compound was assayed against T1, Melanin-concentrating hormone receptor 1 (assay: Percent inhibition of Melanin-concentrating hormone 1 receptor expressed in CHO cells at 10 uM).
Type: cell-based
Summary of the method: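 Same SPA radioligand binding setup: CHO MCH-1R membranes with 0.4 nM 125I-[Phe13,Tyr19]-MCH and WGA beads, 1 h at room temperature, 1 μM MCH for nonspecific binding. Compounds were screened at a single 10 μM concentration, and actives were retested in duplicate at 10 μM. Read-out is percent inhibition of specific binding.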

SMILES | inhibition [%]
Cc1cc(N2CCN(C)CC2)nc2ccc(NC(=O)CCC3CCCC3)cc12 | 11.6
